Read-outs that look alike come from different tables or passages of the source. Each block holds one molecule with its values, some of them ahead of it.
Key:
[1] = target: KSR2 in purified KSR2-MEK1 complexes (Homo sapiens, UniProt Q6VAB6); assay: ATP^biotin probe-labelling competition; type: binding
MEK1 = MEK1 (Oryctolagus cuniculus, UniProt P29678); assay: ATP^biotin probe-labelling competition; type: binding, rabbit; settings: read-out: IC50 (ATP), MEK1; free ATP vs 2 μM ATP^biotin, KSR2-MEK1 complexes
How it was run: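 The probe transfers desthio-biotin onto active-site lysines of both KSR2 and MEK1. Biotin, total MEK and total KSR detected by western blot, giving probe-labelling versus ATP level for each partner.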

[2] = tested on: KSR-stimulated MEK and ERK phosphorylation in 293H cells; assay: KSR-driven MAPK signalling reconstitution; type: cell-based; settings: 5 μM, 2 h
BRAF(F667E) + KSR2:MEK1 = BRAF(F667E) + KSR2:MEK1 (Homo sapiens, UniProt Q6VAB6); assay: bio-layer inferometry; type: binding; settings: compound 25 μM
[3] = tested on: BRAF(V600E)-induced MAPK activation in 293H cells; assay: BRAF; type: cell-based; settings: 5 μM, 2 h
How it was run: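 They were then exposed for 2 h to DMSO or 5μM test compound, alongside a reference RAF inhibitor. Cells were collected and western blotted for phospho-MEK1/2 (Ser218/Ser222) and phospho-ERK1/2 (T202/Y204). Primary antibodies were applied overnight in 5% BSA TBS-T.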

[4] = target: MEK phosphorylation by BRAF or CRAF (Homo sapiens, UniProt Q6VAB6); assay: RAF phosphorylation assay of KSR2-MEK1 or MEK1 in vitro; type: biochemical; settings: KSR2-MEK1; compound 1 μM
[5] = tested on: MEK phosphorylation by BRAF or CRAF; assay: as above; type: biochemical; settings: KSR absent or KSR2(A690F) mutant; compound 1 μM
[6] = tested on: ERK phosphorylation in HCT-116 cells; assay: phospho-ERK western blot; type: cell-based; settings: APS-2-79 treatment
[7] = tested on: Phospho-AMPK in HCT116 cells; assay: phospho-AMPK western blot; type: cell-based; settings: co-treatment with trametinib, 48 h
How it was run: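 HCT116 cells received test compound and/or a MEK inhibitor for 48 h. Lysates were western blotted for phospho-AMPK, phospho-ERK and total MEK, with primary antibodies overnight in 5% BSA TBS-T. Signal was detected by chemiluminescence on a CCD imager, and band intensities were quantified.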

MEK1 (1-393) = MEK1 (1-393) (rabbit, UniProt P29678 1-393); assay: BLI
KSR2(KD):MEK1 complex = KSR2(KD):MEK1 complex (human | rabbit, UniProt Q6VAB6 634-950; P29678 1-393); assay: BLI

KSR2-MEK1 probe competition (in words) [1]: greatly diminished competition
Molecule: COc1ccc(Nc2ncnc3cc(OC)c(OC)cc23)cc1.Cl [APS-1-70-1, 6,7-Dimethoxy-N-(4-methoxyphenyl)quinazolin-4-amine hydrochloride]

KSR2-MEK1 probe competition (in words) [1]: greatly diminished competition
Molecule: COc1cc2ncnc(Nc3ccc(O)cc3)c2cc1OC.Cl [APS-1-82-1, 4-((6,7-Dimethoxyquinazolin-4-yl)amino)phenol hydrochloride]

assembly of BRAF(F667E) and KSR2-MEK1 (in words) (BRAF(F667E) + KSR2:MEK1): did not associate
KSR-stimulated MEK phosphorylation by RAF [4]: markedly reduced
enhancement in the IC90 of trametinib on ERK phosphorylation [6]: twofold enhancement
Molecule: COc1cc2ncnc(Nc3ccc(Oc4ccccc4)cc3C)c2cc1OC.O=C(O)C(F)(F)F [APS-2-79, 6,7-Dimethoxy-N-(2-methyl-4-phenoxyphenyl)quinazolin-4-amine 2,2,2-trifluoroacetate]
KSR-stimulated MEK and ERK phosphorylation ([2]; KSR(A690F) mutant): significantly diminished the activity
KSR-stimulated MEK and ERK phosphorylation ([2]; wild-type KSR): suppressed
BRAF(V600E)-induced MAPK activation [3]: does not affect
MEK phosphorylation by RAF [5]: inactive
Phospho-AMPK [7]: remains unchanged

Kd (MEK1 (1-393)): 51 nM
B1: B-RAF (modified variant for high-yield expression in E. coli) (enzyme)
chain: RDSSDDWEIPDGQITVGQRIGSGSFGTVYKGKWHGDVAVKMLNVTAPTPQQLQAFKNEVGVLRKTRHVNILLFMGYSTKPQLAIVTQWCEGSSLYHHLHASETKFEMKKLIDIARQTARGMDYLHAKSIIHRDLKSNNIFLHEDNTVKIGDFGLATVKSRWSGSHQFEQLSGSILWMAPEVIRMQDSNPYSFQSDVYAFGIVLYELMTGQLPYSNINNRDQIIFMVGRGSLSPDLSKVRSNCPKRMKRLMAECLKKKRDERPSFPRILAEIEELARELSG
modifications: biotinylated with EZ-Link Sulfo-NHS-Biotin

The remaining lines, values behind:

Molecule: COc1cc2/c(=N/c3ccc(Oc4ccccc4)cc3)ncn(C)c2cc1OC [APS-3-6, (Z)-N-(6,7-Dimethoxy-1-methylquinazolin-4(1H)-ylidene)-4-phenoxyaniline]
KSR2-MEK1 probe competition (in words) [1]: greatly diminished

Molecule: COc1cc2ncnc(Nc3ccc(Oc4ccccc4)cc3)c2cc1OC.Cl [APS-1-68-2, 6,7-Dimethoxy-N-(4-phenoxyphenyl)quinazolin-4-amine hydrochloride]
KSR2-MEK1 probe competition (in words) [1]: competitor of probe-labelling

Molecule: COc1cc2nccc(Nc3ccc(Oc4ccccc4)cc3)c2cc1OC.Cl [APS-2-16, 6,7-Dimethoxy-N-(4-phenoxyphenyl)quinolin-4-amine hydrochloride]
KSR2-MEK1 probe competition (in words) [1]: moderately tolerated

Molecule: Nc1ncnc2c1ncn2[C@@H]1O[C@H](COP(=O)(O)OP(=O)(O)OP(=O)(O)O)[C@@H](O)[C@H]1O [ATP, reference compound]
IC50 ([1]; read-out: IC50 (ATP), KSR2, free ATP vs 2 μM ATP^biotin, KSR2-MEK1 complexes): 86 µM
IC50 (MEK1): 133 µM

Molecule: COc1cc2ncnc(Nc3ccc(OCc4ccccc4)cc3)c2cc1OC.O=C(O)C(F)(F)F [APS-2-12, N-(4-(Benzyloxy)phenyl)-6,7-dimethoxyquinazolin-4-amine 2,2,2-trifluoroacetate]
KSR2-MEK1 probe competition (in words) [1]: diminished

Molecule: COc1cc2ncnc(Nc3ccc(Oc4ccccc4)c(C)c3C)c2cc1OC.Cl [APS-3-77, N-(2,3-Dimethyl-4-phenoxyphenyl)-6,7-dimethoxyquinazolin-4-amine hydrochloride]
IC50 [1]: > 10 µM
KSR2-MEK1 probe competition (in words) [1]: essentially inactive
assembly of BRAF(F667E) and KSR2-MEK1 (in words) (BRAF(F667E) + KSR2:MEK1): did not impede

B2: B-RAF(F667E) (in the modified variant for E. coli expression) (enzyme)
chain: RDSSDDWEIPDGQITVGQRIGSGSFGTVYKGKWHGDVAVKMLNVTAPTPQQLQAFKNEVGVLRKTRHVNILLFMGYSTKPQLAIVTQWCEGSSLYHHLHASETKFEMKKLIDIARQTARGMDYLHAKSIIHRDLKSNNIFLHEDNTVKIGDFGLATVKSRWSGSHQFEQLSGSILWMAPEVIRMQDSNPYSFQSDVYAFGIVLYELMTGQLPYSNINNRDQIIEMVGRGSLSPDLSKVRSNCPKRMKRLMAECLKKKRDERPSFPRILAEIEELARELSG
modifications: biotinylated with EZ-Link Sulfo-NHS-Biotin
Kd (KSR2(KD):MEK1 complex): 1990 nM

— publication PMC5161575 (Nature, 2016)
